Measured values from ChEMBL document CHEMBL1135477, “Antifungal agents. 10. New derivatives of 1-[(aryl)[4-aryl-1H-pyrrol-3-yl]methyl]-1H-imidazole, synthesis, anti-candida activity, and quantitative structure-analysis relationship studies” (J Med Chem, 2002).
≈ marks a conversion by molar mass, not a printed value.

Assays:
Format in all cases: functional
[1] = biological target: Lanosterol 14-alpha demethylase (Candida albicans (strain SC5314 / ATCC MYA-2876) (Yeast), UniProt P10613); test: Anticandida activity- (MIC90 compound) / (MIC90 bifonazole)
Lanosterol 14-alpha demethylase, sequence (P10613 whole entry): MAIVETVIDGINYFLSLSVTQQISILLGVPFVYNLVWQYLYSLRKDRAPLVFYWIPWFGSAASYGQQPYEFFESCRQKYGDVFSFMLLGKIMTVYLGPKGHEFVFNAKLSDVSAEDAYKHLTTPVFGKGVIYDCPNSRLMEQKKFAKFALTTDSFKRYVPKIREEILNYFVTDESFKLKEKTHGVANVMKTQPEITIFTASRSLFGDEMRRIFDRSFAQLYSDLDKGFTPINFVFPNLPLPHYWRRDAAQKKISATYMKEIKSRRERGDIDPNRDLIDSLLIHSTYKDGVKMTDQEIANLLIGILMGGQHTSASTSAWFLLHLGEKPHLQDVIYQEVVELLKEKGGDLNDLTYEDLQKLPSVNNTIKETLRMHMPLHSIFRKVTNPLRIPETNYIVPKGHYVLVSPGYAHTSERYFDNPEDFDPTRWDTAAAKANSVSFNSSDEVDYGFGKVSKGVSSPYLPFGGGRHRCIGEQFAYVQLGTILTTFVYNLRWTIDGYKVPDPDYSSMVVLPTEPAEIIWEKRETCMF

Candida [2] = test: Tested in vitro for antifungal activity against Candida species. at pH 5.8 (percent of resistant species at 256 ug/mL)
Summary of the method: (§1)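 Broth serial-dilution test in Sabouraud broth at pH 7.2 or 5.8, against 3 fresh clinical non-albicans isolates (two C. glabrata, one C. krusei). Inocula were 10³/mL, pre-grown 18 h at 37 °C. Compound was twofold-diluted over 0.25–256 µg/mL and read at 24 h, 37 °C for visible growth.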

Candida albicans [3] = test: In vitro antifungal activity against 40 strains of Candida albicans at pH 5.8
Summary of the method: (§2)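 Broth serial-dilution MIC against 40 clinical C. albicans isolates from hospitalized patients, grown in Sabouraud broth at pH 7.2 or 5.8. Cells were pre-grown 18 h at 37 °C, inoculated at 10³/mL, and read at 24 h, 37 °C. Doubling dilutions ran 0.25–256 μg/mL from a DMSO/water solution. MIC was the lowest concentration with no visible growth against a DMSO/water blank.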

Candida [4] = test: Tested In vitro for antifungal activity against Candida species. at pH 7.2; (percent of resistant species at 256 ug/mL); summary of the method: as §1
Candida albicans [5] = test: In vitro antifungal activity against 40 strains of Candida albicans at pH 5.8; (percent of resistant species at 256 ug/mL)
Summary of the method: (§3)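 Broth serial-dilution test in Sabouraud broth at pH 7.2 or 5.8, against 40 fresh clinical C. albicans isolates from hospitalized patients. Inocula were 10³/mL, pre-grown 18 h at 37 °C in Sabouraud dextrose broth. Compound from a DMSO/water stock was twofold-diluted over 0.25–256 µg/mL. Visible growth was read at 24 h, 37 °C.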

Candida albicans [6] = test: IIn vitro antifungal activity against 40 strains of Candida albicans at pH 7.2; minimum inhibitory concentration (range is from 2 to 64); summary of the method: as §2
Candida [7] = test: Tested in vitro for antifungal activity against Candida species. at pH 5.8 (range is from 8 to 256)
Summary of the method: (§4)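 Liquid serial-dilution MIC against 3 freshly isolated clinical Candida strains (two C. glabrata, one C. krusei) in Sabouraud broth at pH 7.2 or 5.8. Inoculum was 10³/mL after 18 h pre-culture at 37 °C, read at 24 h, 37 °C. Range was 0.25–256 μg/mL. Endpoint was no visible growth versus a DMSO/water blank.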

Candida [8] = test: Tested in vitro for antifungal activity against Candida species. at pH 5.8; summary of the method: as §4
Candida albicans [9] = test: TIn vitro antifungal activity against 40 strains of Candida albicans at pH 5.8; (range is from 4 to 64); summary of the method: as §2
Candida [10] = test: Tested In vitro for antifungal activity against Candida species. at pH 7.2; summary of the method: as §4
Candida albicans [11] = test: In vitro antifungal activity against 40 strains of Candida albicans at pH 7.2; summary of the method: as §2
Candida albicans [12] = test: In vitro antifungal activity against 40 strains of Candida albicans at pH 7.2; (percent of resistant species at 256 ug/mL); summary of the method: as §3
Candida [13] = test: Tested In vitro for antifungal activity against Candida species. at pH 7.2; (range is from 1 to 32); summary of the method: as §4
Candida albicans [14] = test: In vitro antifungal activity against 40 strains of Candida albicans at pH 5.8; (range is from 4 to 64); summary of the method: as §2
Candida [15] = test: Tested in vitro for antifungal activity against Candida species. at pH 5.8 (value ranges from 16 to 128); summary of the method: as §4
Candida albicans [16] = test: IIn vitro antifungal activity against 40 strains of Candida albicans at pH 7.2; minimum inhibitory concentration (range is from 2 to 128); summary of the method: as §2
Candida [17] = test: Tested in vitro for antifungal activity at pH 7.2 (percent of resistant species at 256 ug/mL)
Summary of the method: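 Sabouraud broth serial-dilution test (0.25–256 µg/mL, 10³/mL inocula, 24 h at 37 °C), run at the stated pH on clinical isolates: 40 C. albicans and 3 Candida spp. (two C. glabrata, one C. krusei).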

Candida [18] = test: Tested In vitro for antifungal activity against Candida species. at pH 7.2; (range is from 8 to 256); summary of the method: as §4
Candida albicans [19] = test: In vitro antifungal activity against 40 strains of Candida albicans at pH 5.8 (percent of resistant species at 256 ug/mL); summary of the method: as §3
Candida albicans [20] = test: In vitro antifungal activity against Candida albicans (40 strains) at pH 7.2; (percent of resistant species at 256 ug/mL); summary of the method: as §3
Candida [21] = test: Tested In vitro for antifungal activity against Candida species. at pH 7.2 (percent of resistant species at 256 ug/mL); summary of the method: as §1
Candida albicans [22] = test: In vitro antifungal activity against 40 strains of Candida albicans at pH 7.2; value ranges from 128 to >256; summary of the method: as §2
Candida albicans [23] = test: In vitro antifungal activity against 40 strains of Candida albicans at pH 5.8; value ranges from 256 to >256; summary of the method: as §2

| SMILES | Ratio [1] | Resistance (Candida [2]) | MIC (Candida albicans [3]) | MIC50 (Candida albicans [3]) | MIC90 (Candida albicans [3]) | Resistance (Candida albicans [5]) | MIC (Candida [8]) | MIC50 (Candida [8]) | MIC90 (Candida [8]) | MIC (Candida [10]) | MIC50 (Candida [10]) | MIC90 (Candida [10]) | MIC (Candida albicans [11]) | MIC50 (Candida albicans [11]) | MIC90 (Candida albicans [11]) | Resistance (Candida albicans [12]) | also measured |
| --- | --- | --- | --- | --- | --- | --- | --- | --- | --- | --- | --- | --- | --- | --- | --- | --- | --- |
| Cc1ccc([C@@H](c2ccc(NC(=O)c3ccc(Cl)cc3Cl)cc2)n2ccnc2)cc1 | 0.7 |  |  |  |  |  |  |  |  |  |  |  |  |  |  |  |  |
| COc1ccc([C@@H]([C@@H](Cc2ccc(Cl)cc2Cl)c2ccc(Cl)cc2)n2ccnc2)cc1 | 10.5 |  |  |  |  |  |  |  |  |  |  |  |  |  |  |  |  |
| N#Cc1ccc(-c2c[nH]cc2[C@H](c2ccc(Cl)cc2Cl)n2ccnc2)cc1 | 6.3 | 0% | 41.3 µg/mL (≈ 105 µM) | 8 µg/mL (≈ 20.3 µM) | 32 µg/mL (≈ 81.4 µM) | 0% | 58 µg/mL (≈ 147 µM) | 64 µg/mL (≈ 163 µM) | 256 µg/mL (≈ 651 µM) | 32.4 µg/mL (≈ 82.4 µM) | 16 µg/mL (≈ 40.7 µM) | 64 µg/mL (≈ 163 µM) | 13.2 µg/mL (≈ 33.6 µM) | 8 µg/mL (≈ 20.3 µM) | 32 µg/mL (≈ 81.4 µM) | 0% | Resistance (Candida [4]): 0%; Range (Candida albicans [6]): 64 µg/mL; Range (Candida [7]): 256 µg/mL; Range (Candida albicans [9]): 64 µg/mL; Range (Candida [13]): 32 µg/mL |
| Clc1ccc([C@H](c2c[nH]cc2-c2ccc(-c3ccccc3)cc2)n2ccnc2)c(Cl)c1 | 5.6 |  | 10.1 µg/mL (≈ 22.6 µM) | 8 µg/mL (≈ 18 µM) | 8 µg/mL (≈ 18 µM) | 0% | 53.3 µg/mL (≈ 120 µM) | 16 µg/mL (≈ 36 µM) | 128 µg/mL (≈ 288 µM) | 90.6 µg/mL (≈ 204 µM) | 8 µg/mL (≈ 18 µM) | 256 µg/mL (≈ 576 µM) | 14.9 µg/mL (≈ 33.5 µM) | 8 µg/mL (≈ 18 µM) | 8 µg/mL (≈ 18 µM) | 0% | % R (Candida [2]): 0%; Range (Candida albicans [14]): 64 µg/mL; Range (Candida [15]): 128 µg/mL; Range (Candida albicans [16]): 128 µg/mL; Resistance (Candida [17]): 0%; Range (Candida [18]): 256 µg/mL |
| CC(C)(C)c1ccc(-c2c[nH]cc2[C@@H](c2ccc(Cl)cc2Cl)n2ccnc2)cc1 | 47 | 100% | 256 µg/mL (≈ 603 µM) | > 256 µg/mL | > 256 µg/mL |  |  | > 256 µg/mL | > 256 µg/mL |  | > 256 µg/mL | > 256 µg/mL | 165 µg/mL (≈ 388 µM) | > 256 µg/mL | > 256 µg/mL |  | Resistance (Candida albicans [19]): 97%; Resistance (Candida albicans [20]): 80%; Resistance (Candida [21]): 100%; Range (Candida albicans [22]): >256 µg/mL; Range (Candida albicans [23]): >256 µg/mL; Range (Candida [8]): >256 µg/mL; Range (Candida [10]): >256 µg/mL |
